From ChEMBL document CHEMBL1781896, “Prenylated derivatives of baicalein and 3,7-dihydroxyflavone: synthesis and study of their effects on tumor cell lines growth, cell cycle and apoptosis” (2011)
Values belong to the molecule of their own block, whether it stands above or below them. Activity calls are given as the source filed them. The calls are words filed in the database; no cut-off is given here.

Assays:
Type in all cases: functional
NCI-H460 [1] = experiment: Growth inhibition of human NCI-H460 cells after 48 hrs by sulforhodamine B assay; settings: NCI-H460, 48 h
Outline: (§1)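 SRB assay in MCF-7, NCI-H460 (5.0 × 10⁴ cells/mL) and A375-C5 (7.5 × 10⁴ cells/mL) grown in RPMI-1640 with 5% FBS. Cells attached overnight, then were exposed 48 h to five serial dilutions (top 150 or 50 µM; DMSO ≤0.25%). Cells were TCA-fixed, SRB-stained and read at A492. GI₅₀ taken from dose-response curves. Mean ± SEM, ≥3 independent experiments in duplicate.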

[2] = Growth inhibition of human A375-C5 cells after 48 hrs by sulforhodamine B assay; settings: A375-C5, 48 h; outline: as §1
MCF7 = experiment: Growth inhibition of human MCF7 cells after 48 hrs by sulforhodamine B assay; settings: MCF7, 48 h; outline: as §1
NCI-H460 [3] = experiment: Cell cycle arrest in human NCI-H460 cells assessed as increase in cell accumulation in G1 phase at 12.6 uM after 48 hrs by propidium iodide staining-based flow cytometry
NCI-H460 [4] = experiment: Cell cycle arrest in human NCI-H460 cells assessed as decrease in cell accumulation in S phase at 12.6 uM after 48 hrs by propidium iodide staining-based flow cytometry
NCI-H460 [5] = experiment: Induction of apoptosis in human NCI-H460 cells assessed as apoptotic cells at 12.6 uM after 48 hrs using annexin-V FITC/PI staining by flow cytometry (reference value: 8.4 to 11.2%)
NCI-H460 [6] = experiment: Cell cycle arrest in human NCI-H460 cells assessed as decrease in cell accumulation in G2/M phase at 12.6 uM after 48 hrs by propidium iodide staining-based flow cytometry
NCI-H460 [7] = experiment: Induction of apoptosis in human NCI-H460 cells assessed as apoptotic cells at 4.1 uM after 48 hrs using annexin-V FITC/PI staining by flow cytometry (reference value: 8.4 to 11.2%)
NCI-H460 [8] = experiment: Cell cycle arrest in human NCI-H460 cells assessed as decrease in cell accumulation in S phase at 4.1 uM after 48 hrs by propidium iodide staining-based flow cytometry
NCI-H460 [9] = experiment: Cell cycle arrest in human NCI-H460 cells assessed as decrease in cell accumulation in G2/M phase at 4.1 uM after 48 hrs by propidium iodide staining-based flow cytometry
NCI-H460 [10] = experiment: Cell cycle arrest in human NCI-H460 cells assessed as increase in cell accumulation in G1 phase at 4.1 uM after 48 hrs by propidium iodide staining-based flow cytometry
NCI-H460 [11] = experiment: Cell cycle arrest in human NCI-H460 cells assessed as decrease in cell accumulation in G2/M phase at 2.7 uM after 48 hrs by propidium iodide staining-based flow cytometry
NCI-H460 [12] = experiment: Cell cycle arrest in human NCI-H460 cells assessed as increase in cell accumulation in G1 phase at 2.7 uM after 48 hrs by propidium iodide staining-based flow cytometry
NCI-H460 [13] = experiment: Induction of apoptosis in human NCI-H460 cells assessed as apoptotic cells at 2.7 uM after 48 hrs using annexin-V FITC/PI staining by flow cytometry (reference value: 8.4 to 11.2%)
NCI-H460 [14] = experiment: Cell cycle arrest in human NCI-H460 cells assessed as decrease in cell accumulation in S phase at 2.7 uM after 48 hrs by propidium iodide staining-based flow cytometry
NCI-H460 [15] = experiment: Cell cycle arrest in human NCI-H460 cells assessed as decrease in cell accumulation in G2/M phase at 6.8 uM after 48 hrs by propidium iodide staining-based flow cytometry
NCI-H460 [16] = experiment: Cell cycle arrest in human NCI-H460 cells assessed as increase in cell accumulation in G1 phase at 6.8 uM after 48 hrs by propidium iodide staining-based flow cytometry
NCI-H460 [17] = experiment: Induction of apoptosis in human NCI-H460 cells assessed as apoptotic cells at 6.8 uM after 48 hrs using annexin-V FITC/PI staining by flow cytometry (reference value: 8.4 to 11.2%)
NCI-H460 [18] = experiment: Cell cycle arrest in human NCI-H460 cells assessed as decrease in cell accumulation in S phase at 6.8 uM after 48 hrs by propidium iodide staining-based flow cytometry
NCI-H460 [19] = experiment: Cell cycle arrest in human NCI-H460 cells assessed as decrease in cell accumulation in S phase at 4.9 uM after 48 hrs by propidium iodide staining-based flow cytometry
NCI-H460 [20] = experiment: Cell cycle arrest in human NCI-H460 cells assessed as decrease in cell accumulation in G2/M phase at 4.9 uM after 48 hrs by propidium iodide staining-based flow cytometry
NCI-H460 [21] = experiment: Induction of apoptosis in human NCI-H460 cells assessed as apoptotic cells at 4.9 uM after 48 hrs using annexin-V FITC/PI staining by flow cytometry (reference value: 8.4 to 11.2%)
NCI-H460 [22] = experiment: Cell cycle arrest in human NCI-H460 cells assessed as increase in cell accumulation in G1 phase at 4.9 uM after 48 hrs by propidium iodide staining-based flow cytometry
NCI-H460 [23] = experiment: Cell cycle arrest in human NCI-H460 cells assessed as increase in cell accumulation in G1 phase at 3.9 uM after 48 hrs by propidium iodide staining-based flow cytometry
NCI-H460 [24] = experiment: Cell cycle arrest in human NCI-H460 cells assessed as decrease in cell accumulation in G2/M phase at 3.9 uM after 48 hrs by propidium iodide staining-based flow cytometry
NCI-H460 [25] = experiment: Induction of apoptosis in human NCI-H460 cells assessed as apoptotic cells at 3.9 uM after 48 hrs using annexin-V FITC/PI staining by flow cytometry (reference value: 8.4 to 11.2%)
NCI-H460 [26] = experiment: Cell cycle arrest in human NCI-H460 cells assessed as decrease in cell accumulation in S phase at 3.9 uM after 48 hrs by propidium iodide staining-based flow cytometry

Structure (SMILES): CC1(C)CCc2c(c(O)c(O)c3c(=O)cc(-c4ccccc4)oc23)O1
GI50 (NCI-H460 [1]): 17.7 µM
GI50 [2]: 27.4 µM
GI50 (MCF7): 21 µM

Structure (SMILES): CC1(C)CCc2c(ccc3c(=O)c(O)c(-c4ccccc4)oc23)O1
GI50 (NCI-H460 [1]): 2.7 µM
Activity (NCI-H460 [11]): Active
GI50 [2]: 2.3 µM
Activity (NCI-H460 [12]): Active
Activity (NCI-H460 [13]): 13.1%
Activity (NCI-H460 [14]): Active
GI50 (MCF7): 3.7 µM

Structure (SMILES): CC(C)=CCC/C(C)=C/COc1ccc2c(=O)c(OC/C=C(\C)CCC=C(C)C)c(-c3ccccc3)oc2c1
GI50 (NCI-H460 [1]): 55 µM
GI50 [2]: 58.5 µM
GI50 (MCF7): 66.5 µM

Structure (SMILES): O=c1c(O)c(-c2ccccc2)oc2cc(O)ccc12 [3,7-DIHYDROXYFLAVONE]
GI50 (NCI-H460 [1]): 15.4 µM
GI50 [2]: 23 µM
GI50 (MCF7): 17.4 µM

Structure (SMILES): CC(C)=CCC/C(C)=C/COc1c(OC/C=C(\C)CCC=C(C)C)c(O)c2c(=O)cc(-c3ccccc3)oc2c1C/C=C(\C)CCC=C(C)C
GI50 (NCI-H460 [1]): > 150 µM
GI50 [2]: > 150 µM
GI50 (MCF7): > 150 µM

Structure (SMILES): CC(C)=CCC/C(C)=C/COc1ccc2c(=O)c(O)c(-c3ccccc3)oc2c1
Activity (NCI-H460 [19]): Active
GI50 (NCI-H460 [1]): 4.9 µM
Activity (NCI-H460 [20]): Active
GI50 [2]: 7.2 µM
Activity (NCI-H460 [21]): 12%
GI50 (MCF7): 6.4 µM
Activity (NCI-H460 [22]): Active

Structure (SMILES): CC(C)=CCOc1ccc2c(=O)c(OCC=C(C)C)c(-c3ccccc3)oc2c1
GI50 (NCI-H460 [1]): 51.9 µM
GI50 [2]: 59 µM
GI50 (MCF7): 63.3 µM

Structure (SMILES): CC1Oc2ccc3c(=O)c(O)c(-c4ccccc4)oc3c2C1(C)C (configuration not stated)
GI50 (NCI-H460 [1]): 3.9 µM
GI50 [2]: 7.6 µM
Activity (NCI-H460 [23]): Active
Activity (NCI-H460 [24]): Active
Activity (NCI-H460 [25]): 9.5%
GI50 (MCF7): 4.5 µM
Activity (NCI-H460 [26]): Active

The next lines start with results.

GI50 (NCI-H460 [1]): > 150 µM
GI50 (MCF7): > 150 µM
Structure (SMILES): CC(C)=CCOc1cc2oc(-c3ccccc3)cc(=O)c2c(O)c1OCC=C(C)C
GI50 [2]: > 150 µM

GI50 (NCI-H460 [1]): 12.6 µM
GI50 (MCF7): 14 µM
Structure (SMILES): CC(C)=CCOc1ccc2c(=O)c(O)c(-c3ccccc3)oc2c1
Activity (NCI-H460 [3]): Active
GI50 [2]: 30.3 µM
Activity (NCI-H460 [4]): Active
Activity (NCI-H460 [5]): 11.9%
Activity (NCI-H460 [6]): Active

GI50 (NCI-H460 [1]): 4.1 µM
GI50 (MCF7): 4.4 µM
Structure (SMILES): CC(C)=CCC/C(C)=C/COc1cc2oc(-c3ccccc3)cc(=O)c2c(O)c1O
GI50 [2]: 5.3 µM
Activity (NCI-H460 [7]): 18.8%
Activity (NCI-H460 [8]): Active
Activity (NCI-H460 [9]): Active
Activity (NCI-H460 [10]): >10%

GI50 (NCI-H460 [1]): > 150 µM
GI50 (MCF7): > 150 µM
Structure (SMILES): CC(C)=CCC/C(C)=C/COc1cc2oc(-c3ccccc3)cc(=O)c2c(O)c1OC/C=C(\C)CCC=C(C)C
GI50 [2]: > 150 µM

GI50 (NCI-H460 [1]): 6.8 µM
GI50 (MCF7): 9.1 µM
Structure (SMILES): CC(C)=CCOc1cc2oc(-c3ccccc3)cc(=O)c2c(O)c1O
Activity (NCI-H460 [15]): Active
GI50 [2]: 9.2 µM
Activity (NCI-H460 [16]): >10%
Activity (NCI-H460 [17]): 9.1%
Activity (NCI-H460 [18]): Active

GI50 (NCI-H460 [1]): > 150 µM
GI50 (MCF7): > 150 µM
Structure (SMILES): CC(C)=CCOc1c(OCC=C(C)C)c(O)c2c(=O)cc(-c3ccccc3)oc2c1CC=C(C)C
GI50 [2]: > 150 µM

GI50 (NCI-H460 [1]): 40.6 µM
GI50 (MCF7): 43.7 µM
Structure (SMILES): CC1Oc2c(O)c(O)c3c(=O)cc(-c4ccccc4)oc3c2C1(C)C (configuration not stated)
GI50 [2]: 47.7 µM

GI50 (NCI-H460 [1]): 26.7 µM
GI50 (MCF7): 32.8 µM
Structure (SMILES): O=c1cc(-c2ccccc2)oc2cc(O)c(O)c(O)c12 [BAICALEIN]
GI50 [2]: 7.7 µM
